Reference: ChEMBL document CHEMBL4350958, “Rational Design of Short Peptide Variants by Using Kunitzin-RE, an Amphibian-Derived Bioactivity Peptide, for Acquired Potent Broad-Spectrum Antimicrobial and Improved Therapeutic Potential of Commensalism Coinfection of Pathogens” (J Med Chem, 2019)
Values after ≈ are worked out from the molar mass of the structure shown. Where a SMILES comes first, the peptide text is derived from it.

Tests used:
[1] = tested on: Lipopolysaccharide (LPS); test: Displacement of BODIPY-TR-cadaverine from Escherichia coli O111:B4 LPS after 1 hr by spectrofluorophotometric method
Summary of the method: (§1)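 LPS from E. coli O111:B4 (50 μg/mL) preincubated 4 h with BODIPY-TR-cadaverine (5 μg/mL) in 50 mM Tris, pH 7.4. Mixed with equal volume of peptide (1-64 µM) and incubated 1 h at 37 °C, then fluorescence read. %ΔF = (Fobs−F0)/(F100−F0)×100, with 10 μg mL-1 polymyxin B defining F100. Three technical replicates per experiment.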

[2] = tested on: Lipopolysaccharide (LPS); test: Displacement of BODIPY-TR-cadaverine from Escherichia coli O111:B4 LPS at 1 to 64 uM after 1 hr by spectrofluorophotometric method relative to control; summary of the method: as §1
[3] = tested on: Candida parapsilosis; test: Fungicidal activity against Candida parapsilosis cgmcc2.3989 incubated for 48 hrs followed by replating on YM agar plate and measured after 48 hrs; type: functional
Summary of the method: (§2)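 Yeast diluted in MOPS-buffered RPMI 1640 to (0.5–1) × 10^3 CFU/mL (CLSI M27-A2, modified) and mixed 1:1 with peptide serially diluted in 0.2% BSA. After 48 h at 28 °C, 50 μL per well was plated on YM agar and incubated 48 h at 28 °C. MFC taken as the lowest concentration killing ≥99.9% of cells. Three or more independent experiments, triplicate wells.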

[4] = tested on: Staphylococcus epidermidis; test: Antibacterial activity against Staphylococcus epidermidis ATCC 12228 measured after 24 hrs; type: functional
Summary of the method: (§3)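 Broth microdilution adapted from NCCLS. Mid-log bacteria were diluted in MHB to a final (0.5–1) × 10^5 CFU mL−1. Peptides were serially diluted in 0.2% BSA and mixed with an equal volume of cells. After 24 h at 37 °C, MIC was read at A492 as the lowest concentration inhibiting 95% of growth. At least three independent experiments, each with three technical replicates.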

[5] = Therapeutic index, ratio of MHC10 for hemolytic activity in human RBC to MIC95 against Candida parapsilosis cgmcc2.3989; type: toxicity; conditions: human red blood cells (erythrocytes), read-out: TI
Summary of the method: (§4)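 Therapeutic index = MHC divided by MIC. MHC is the lowest concentration giving >10% lysis of human RBC (1 h, 37 °C, 1-128 µM, A576). MIC is 95% growth inhibition by broth microdilution: bacteria in MHB 24 h at 37 °C; Candida in MOPS-buffered RPMI 1640 at (0.5–1) × 10^3 CFU mL−1, 48 h at 28 °C.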

[6] = tested on: Candida albicans; test: Antifungal activity against Candida albicans cgmcc2.2086 measured after 48 hrs in presence of FeCl by broth microdilution method; type: functional
[7] = Therapeutic index, ratio of MHC10 for hemolytic activity in human RBC to MIC95 against Staphylococcus epidermidis ATCC 12228; type: toxicity; conditions: human red blood cells (erythrocytes), read-out: TI; summary of the method: as §4
[8] = tested on: Staphylococcus aureus; test: Bactericidal activity against Staphylococcus aureus ATCC 25923 incubated for 24 hrs followed by replating on agar plate and measured after overnight incubation; type: functional; conditions: for MBC: ATCC 25923, 24 h, read-out: MBC>99.9
Summary of the method: (§5)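 After the 24 h, 37 °C MHB microdilution MIC assay, 50 μL from each well was plated on agar and incubated overnight. MBC taken as lowest peptide concentration killing >99.9% of cells. At least three independent experiments, each with three technical replicates.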

[9] = tested on: Staphylococcus aureus; test: Bactericidal activity against Staphylococcus aureus ATCC 29213 incubated for 24 hrs followed by replating on agar plate and measured after overnight incubation; type: functional; summary of the method: as §5
[10] = Therapeutic index, ratio of MHC10 for hemolytic activity in human RBC to MIC95 against Candida albicans cgmcc2.2086; type: toxicity; conditions: human red blood cells (erythrocytes), read-out: TI; summary of the method: as §4
[11] = tested on: Candida albicans; test: Antifungal activity against Candida albicans cgmcc2.2086 measured after 48 hrs in presence of KCl by broth microdilution method; type: functional
[12] = tested on: Staphylococcus aureus; test: Antibacterial activity against methicillin-resistant Staphylococcus aureus ATCC 43300 measured after 24 hrs; type: functional
Summary of the method: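 Broth microdilution modified from NCCLS. Mid-log bacteria at (0.5–1) × 10^5 CFU mL−1 in MHB, mixed with peptides serially diluted in 0.2% BSA. Incubated 24 h at 37 °C, read at A492. MIC taken as lowest concentration giving 95% growth inhibition. At least three independent experiments, each with three technical replicates.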

[13] = tested on: Escherichia coli; test: Antibacterial activity against Escherichia coli ATCC 25922 measured after 18 to 24 hrs in presence of NH4Cl; type: functional
[14] = tested on: Candida albicans; test: Fungicidal activity against Candida albicans cgmcc2.2086 incubated for 48 hrs followed by replating on YM agar plate and measured after 48 hrs; type: functional; summary of the method: as §2
[15] = Hemolytic activity in human RBC at 128 uM measured after 1 hr relative to control; type: ADME, cell-based, Erythrocyte; conditions: human red blood cells (erythrocytes), read-out: Activity
Summary of the method: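 Fresh human erythrocytes at ~1% (v/v) in PBS pH 7.4, mixed with equal volume of peptide (1-128 µM) for 1 h at 37 °C. After centrifugation, hemoglobin in the supernatant read at 576 nm. Untreated cells set 0% and 0.1% Triton X-100 set 100% hemolysis. At least three independent experiments, each in triplicate.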

[16] = tested on: Escherichia coli; test: Bactericidal activity against Escherichia coli UB1005 incubated for 24 hrs followed by replating on agar plate and measured after overnight incubation; type: functional; conditions: for MBC: UB1005, 24 h, read-out: MBC>99.9
Summary of the method: (§6)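 Mid-log bacteria diluted in MHB to (0.5–1) × 10^5 CFU/mL and mixed 1:1 with peptide serially diluted in 0.2% BSA. After 24 h at 37 °C, 50 μL of each mixture was plated on agar and incubated overnight. MBC taken as the lowest concentration killing >99.9% of cells. At least three independent experiments, each with three technical replicates.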

[17] = tested on: Escherichia coli; test: Bactericidal activity against Escherichia coli K99 incubated for 24 hrs followed by replating on agar plate and measured after overnight incubation; type: functional; conditions: for MBC: K99, 24 h, read-out: MBC>99.9; summary of the method: as §6
[18] = tested on: Salmonella enterica subsp. enterica serovar Pullorum; test: Antibacterial activity against Salmonella pullorum ATCC 7913 measured after 24 hrs; type: functional; summary of the method: as §3
[19] = Conformational stability in sodium dodecyl sulfate at 35 uM by CD spectra analysis; type: physicochemical
Summary of the method: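 CD spectra from 190 to 250 nm of peptide at 35 μM in 10 mM PBS, 30 mM SDS micelles or 50% TFE, recorded in a 1.0-mm quartz cell. Ellipticity was converted to mean residue ellipticity. Three independent scans, each averaged over more than 3 runs.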

Row | Compound | Activity [1] | Activity [2] [%] | MFC<=99.9 [3] [µM] | MIC95 ([4]; ATCC 12228, 24 h) [µM] | selectivity ratio [5] | MIC95 ([6]; cgmcc2.2086, 48 h) [µM] | selectivity ratio [7] | MBC [8] [µM] | selectivity ratio [10] | MIC95 ([11]; cgmcc2.2086, 48 h) [µM] | MIC95 ([12]; ATCC 43300, 24 h) [µM] | MIC95 [13] [µM] | hemolysis at 1 h, 128 µM [15] [%] | MBC [16] [µM] | MBC [17] [µM] | MIC95 [4] [µM] | MIC95 [6] [µM] | MBC>99.9 [8] [µM] | MBC>99.9 [9] [µM] | MIC95 [11] [µM] | further results
1 | CC[C@H](C)[C@H](NC(=O)CN)C(=O)NCC(=O)N[C@@H](C)C(=O)N[C@H](C(=O)N[C@@H](CC(C)C)C(=O)N[C@@H](CCCCN)C(=O)N[C@H](C(=O)N[C@@H](CC(C)C)C(=O)N[C@H](C(=O)N[C@H](C(=O)NCC(=O)N[C@@H](CC(C)C)C(=O)N1CCC[C@H]1C(=O)N[C@@H](C)C(=O)N[C@@H](CC(C)C)C(=O)N[C@H](C(=O)N[C@@H](CO)C(=O)N[C@@H](Cc1c[nH]c2ccccc12)C(=O)N[C@H](C(=O)N[C@@H](CCCCN)C(=O)N[C@@H](CCCNC(=N)N)C(=O)N[C@@H](CCCCN)C(=O)N[C@@H](CCCNC(=N)N)C(=O)N[C@@H](CCC(N)=O)C(=O)N[C@@H](CCC(N)=O)C(N)=O)[C@@H](C)CC)[C@@H](C)CC)[C@@H](C)O)[C@@H](C)O)C(C)C)C(C)C [MELITTIN] | Dose-dependent effect | 96 | 4 (≈ 11.4 µg/mL) | 2 (≈ 5.69 µg/mL) | 0.32 | 4 | 0.35 | 8 (≈ 22.8 µg/mL) | 0.32 | 4 | 1 (≈ 2.85 µg/mL) | 2 | 84 to 94 | 2 (≈ 5.69 µg/mL) | 2 (≈ 5.69 µg/mL) |  |  |  |  |  | MBC ([9]; ATCC 29213, 24 h, read-out: MBC>99.9): 8 µM (≈ 22.8 µg/mL); MFC<=99.9 [14]: 8 µM (≈ 22.8 µg/mL)
2 | POLYMYXIN B |  |  | 16 |  |  |  |  |  |  |  |  | 2 |  |  |  | 32 | 32 | > 128 | 64 | 32 | MIC95 [12]: 64 µM; MFC (≥99.9% killing) [14]: 64 µM; MIC95 [18]: 1 µM; MBC>99.9 [16]: 2 µM; MBC>99.9 [17]: 1 µM
3 | GENTAMICIN |  |  |  |  |  |  |  |  |  |  |  | 1 |  |  |  | 1 | > 128 | 1 | 1 | > 128 | MIC95 [12]: 8 µM; MIC95 [18]: 1 µM; MBC>99.9 [16]: 1 µM; MBC>99.9 [17]: 0.5 µM
4 | CC[C@H](C)[C@H](NC(=O)[C@H](CCCCN)NC(=O)[C@H](C)NC(=O)[C@H](C)N)C(=O)N[C@H](C(=O)N[C@@H](CC(C)C)C(=O)N[C@@H](CC(N)=O)C(=O)N1CCC[C@H]1C(=O)N[C@@H](CCCCN)C(=O)N[C@@H](Cc1ccccc1)C(=O)N[C@@H](CCCNC(=N)N)C(=O)N[C@@H](CS)C(=O)N[C@@H](CCCCN)C(=O)N[C@@H](C)C(=O)N[C@@H](C)C(=O)N[C@@H](Cc1ccccc1)C(=O)N[C@@H](CS)C(N)=O)[C@@H](C)CC (H-AAKIILNPKFRCKAAFC-NH2) | Dose-dependent effect | 72 |  | > 128 | 0.25 | > 128 | 0.3 | > 128 | 0.25 | > 128 | > 128 | 32 | 20 | 128 (≈ 242 µg/mL) | 64 (≈ 121 µg/mL) |  |  |  |  |  | Stability [19]: Unstable
